Experimental data: ChEMBL document CHEMBL2086267, “Discovery of N6-phenyl-1H-pyrazolo[3,4-d]pyrimidine-3,6-diamine derivatives as novel CK1 inhibitors using common-feature pharmacophore model based virtual screening and hit-to-lead optimization” (Eur J Med Chem, 2012)

Columns and labels:
[1] = target: T1, Casein kinase I isoform alpha (Homo sapiens, UniProt P48729); test: Inhibition of CK1 using KRRRALS(p)VASLPGL as substrate after 40 mins by scintillation counter
Target sequence in this assay (P48729 whole entry, canonical isoform): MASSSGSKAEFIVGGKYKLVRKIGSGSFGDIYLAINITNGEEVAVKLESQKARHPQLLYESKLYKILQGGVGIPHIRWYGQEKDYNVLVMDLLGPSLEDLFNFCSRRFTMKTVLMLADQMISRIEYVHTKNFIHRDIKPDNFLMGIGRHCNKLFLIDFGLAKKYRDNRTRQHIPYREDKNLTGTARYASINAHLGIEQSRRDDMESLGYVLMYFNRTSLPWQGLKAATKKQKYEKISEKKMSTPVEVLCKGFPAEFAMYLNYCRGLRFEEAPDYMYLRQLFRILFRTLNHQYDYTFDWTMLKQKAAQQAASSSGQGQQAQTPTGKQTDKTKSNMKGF

[2] = target: T1, Casein kinase I isoform alpha; test: Inhibition of CK1 using KRRRALS(p)VASLPGL as substrate at 10 uM after 40 mins by scintillation counter
How it was run: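 Radiometric CK1 assay with substrate KRRRALS(p)VASLPGL and [γ-³³P]ATP plus 10 mM Mg acetate, in 20 mM MOPS, 1 mM EDTA, 0.01% Brij-35 and 5% glycerol. Reactions were spotted onto P30 filtermat, washed three times for 5 min in 75 mM phosphoric acid and once in methanol, dried, then scintillation counted. Run twice; mean activity reported.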
Target sequence in this assay (P48729 2-337 limits assumed): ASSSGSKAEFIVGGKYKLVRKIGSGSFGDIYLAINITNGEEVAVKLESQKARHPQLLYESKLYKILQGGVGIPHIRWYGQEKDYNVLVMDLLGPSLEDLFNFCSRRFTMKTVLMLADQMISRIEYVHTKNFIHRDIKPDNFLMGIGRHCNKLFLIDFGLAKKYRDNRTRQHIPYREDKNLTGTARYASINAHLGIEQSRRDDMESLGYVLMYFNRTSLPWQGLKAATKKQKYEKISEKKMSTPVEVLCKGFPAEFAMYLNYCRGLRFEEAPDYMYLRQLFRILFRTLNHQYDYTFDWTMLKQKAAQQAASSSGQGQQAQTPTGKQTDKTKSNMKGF

[3] = target: ALK tyrosine kinase receptor (Homo sapiens) (UniProt Q9UM73); test: Inhibition of ALK at 10 uM
How it was run: (§1)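 Kinase inhibition was tested through a commercial kinase profiling service. Each assay was run twice and mean activity calculated.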

[4] = target: Tyrosine-protein kinase receptor UFO (Homo sapiens) (UniProt P30530); test: Inhibition of Axl at 10 uM; how it was run: as §1
[5] = target: Serine/threonine-protein kinase mTOR (Homo sapiens) (UniProt P42345); test: Inhibition of mTOR at 10 uM; how it was run: as §1
[6] = target: Serine/threonine-protein kinase PLK1 (Homo sapiens) (UniProt P53350); test: Inhibition of Plk1 at 10 uM; how it was run: as §1
[7] = target: Hepatocyte growth factor receptor (Homo sapiens) (UniProt P08581); test: Inhibition of Met at 10 uM; how it was run: as §1
[8] = target: Epidermal growth factor receptor (Homo sapiens) (UniProt P00533); test: Inhibition of EGFR at 10 uM; how it was run: as §1
[9] = target: Cyclin-dependent kinase 1 (Homo sapiens) (UniProt P06493); test: Inhibition of CDK1 at 10 uM; how it was run: as §1
[10] = target: Fibroblast growth factor receptor 2 (Homo sapiens) (UniProt P21802); test: Inhibition of FGFR2 at 10 uM; how it was run: as §1
[11] = target: Glycogen synthase kinase-3 alpha (Homo sapiens) (UniProt P49840); test: Inhibition of GSK3alpha at 10 uM; how it was run: as §1
[12] = target: Receptor-type tyrosine-protein kinase FLT3 (Homo sapiens) (UniProt P36888); test: Inhibition of Flt3 at 10 uM; how it was run: as §1
[13] = target: Platelet-derived growth factor receptor alpha (Homo sapiens) (UniProt P16234); test: Inhibition of PDGFRalpha at 10 uM; how it was run: as §1
[14] = target: Vascular endothelial growth factor receptor 2 (Homo sapiens) (UniProt P35968); test: Inhibition of KDR at 10 uM; how it was run: as §1

Tyrosine-protein kinase receptor UFO (Homo sapiens), sequence (P30530 whole entry): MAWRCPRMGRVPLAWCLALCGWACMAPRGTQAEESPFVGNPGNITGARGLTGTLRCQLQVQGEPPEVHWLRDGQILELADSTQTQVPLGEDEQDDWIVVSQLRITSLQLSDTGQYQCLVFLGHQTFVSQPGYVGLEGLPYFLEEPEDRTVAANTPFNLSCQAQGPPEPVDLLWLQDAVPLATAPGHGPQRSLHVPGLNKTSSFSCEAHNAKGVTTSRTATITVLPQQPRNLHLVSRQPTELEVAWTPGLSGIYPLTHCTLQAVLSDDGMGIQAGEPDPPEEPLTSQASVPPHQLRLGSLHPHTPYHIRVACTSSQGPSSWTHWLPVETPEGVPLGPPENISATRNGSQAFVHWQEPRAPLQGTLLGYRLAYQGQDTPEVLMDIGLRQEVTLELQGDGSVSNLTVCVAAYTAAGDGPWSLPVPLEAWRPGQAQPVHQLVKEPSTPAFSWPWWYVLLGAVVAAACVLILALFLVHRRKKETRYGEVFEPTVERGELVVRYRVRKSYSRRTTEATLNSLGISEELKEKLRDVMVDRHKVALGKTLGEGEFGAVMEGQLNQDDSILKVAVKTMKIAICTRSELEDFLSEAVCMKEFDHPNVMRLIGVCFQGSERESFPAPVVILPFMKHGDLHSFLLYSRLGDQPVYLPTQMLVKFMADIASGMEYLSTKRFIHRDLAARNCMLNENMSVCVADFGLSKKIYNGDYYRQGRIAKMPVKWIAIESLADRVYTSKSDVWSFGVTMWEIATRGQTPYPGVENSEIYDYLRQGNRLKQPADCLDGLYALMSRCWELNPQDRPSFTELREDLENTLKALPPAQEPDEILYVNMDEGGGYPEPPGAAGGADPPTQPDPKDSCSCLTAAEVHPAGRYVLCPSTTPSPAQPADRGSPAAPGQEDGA
Receptor-type tyrosine-protein kinase FLT3 (Homo sapiens), sequence (P36888 whole entry): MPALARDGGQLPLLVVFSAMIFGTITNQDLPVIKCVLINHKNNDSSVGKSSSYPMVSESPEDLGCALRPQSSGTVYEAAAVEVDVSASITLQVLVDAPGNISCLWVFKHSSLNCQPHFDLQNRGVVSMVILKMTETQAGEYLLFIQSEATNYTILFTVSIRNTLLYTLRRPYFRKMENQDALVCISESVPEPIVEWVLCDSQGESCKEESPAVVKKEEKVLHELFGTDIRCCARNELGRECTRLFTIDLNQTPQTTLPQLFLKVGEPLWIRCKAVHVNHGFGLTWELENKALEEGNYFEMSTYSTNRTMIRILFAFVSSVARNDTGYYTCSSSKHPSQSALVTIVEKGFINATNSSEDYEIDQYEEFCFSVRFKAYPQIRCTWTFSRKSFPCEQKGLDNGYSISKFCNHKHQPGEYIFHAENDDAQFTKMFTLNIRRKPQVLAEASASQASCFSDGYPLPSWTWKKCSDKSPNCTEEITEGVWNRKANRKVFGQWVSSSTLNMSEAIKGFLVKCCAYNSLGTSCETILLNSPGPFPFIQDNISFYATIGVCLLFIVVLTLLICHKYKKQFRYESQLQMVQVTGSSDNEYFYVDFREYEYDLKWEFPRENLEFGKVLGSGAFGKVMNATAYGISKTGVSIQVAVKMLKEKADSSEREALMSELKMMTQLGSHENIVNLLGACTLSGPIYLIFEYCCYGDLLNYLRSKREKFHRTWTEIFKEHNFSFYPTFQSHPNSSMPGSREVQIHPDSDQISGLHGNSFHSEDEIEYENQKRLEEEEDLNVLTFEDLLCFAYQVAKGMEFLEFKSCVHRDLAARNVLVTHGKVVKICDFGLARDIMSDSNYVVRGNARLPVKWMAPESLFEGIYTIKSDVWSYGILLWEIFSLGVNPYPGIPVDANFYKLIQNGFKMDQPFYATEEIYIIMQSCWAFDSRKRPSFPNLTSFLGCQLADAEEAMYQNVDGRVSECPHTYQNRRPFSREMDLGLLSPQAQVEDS
Serine/threonine-protein kinase PLK1 (Homo sapiens), sequence (P53350 whole entry): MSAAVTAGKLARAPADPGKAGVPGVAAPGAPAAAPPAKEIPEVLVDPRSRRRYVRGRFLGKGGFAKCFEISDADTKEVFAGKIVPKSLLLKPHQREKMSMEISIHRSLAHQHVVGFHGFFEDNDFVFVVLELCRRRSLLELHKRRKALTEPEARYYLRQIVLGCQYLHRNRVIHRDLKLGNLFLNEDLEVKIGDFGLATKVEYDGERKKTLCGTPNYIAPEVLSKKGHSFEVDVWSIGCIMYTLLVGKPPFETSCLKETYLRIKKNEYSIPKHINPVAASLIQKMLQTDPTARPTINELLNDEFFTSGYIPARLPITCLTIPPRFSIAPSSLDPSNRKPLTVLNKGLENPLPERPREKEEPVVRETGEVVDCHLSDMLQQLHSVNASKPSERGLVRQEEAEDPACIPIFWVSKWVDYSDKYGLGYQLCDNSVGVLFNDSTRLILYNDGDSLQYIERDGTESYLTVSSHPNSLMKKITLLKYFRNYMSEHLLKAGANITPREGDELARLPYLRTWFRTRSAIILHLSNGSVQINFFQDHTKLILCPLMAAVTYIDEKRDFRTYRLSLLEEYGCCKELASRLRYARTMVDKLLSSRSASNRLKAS
Platelet-derived growth factor receptor alpha (Homo sapiens), sequence (P16234 whole entry): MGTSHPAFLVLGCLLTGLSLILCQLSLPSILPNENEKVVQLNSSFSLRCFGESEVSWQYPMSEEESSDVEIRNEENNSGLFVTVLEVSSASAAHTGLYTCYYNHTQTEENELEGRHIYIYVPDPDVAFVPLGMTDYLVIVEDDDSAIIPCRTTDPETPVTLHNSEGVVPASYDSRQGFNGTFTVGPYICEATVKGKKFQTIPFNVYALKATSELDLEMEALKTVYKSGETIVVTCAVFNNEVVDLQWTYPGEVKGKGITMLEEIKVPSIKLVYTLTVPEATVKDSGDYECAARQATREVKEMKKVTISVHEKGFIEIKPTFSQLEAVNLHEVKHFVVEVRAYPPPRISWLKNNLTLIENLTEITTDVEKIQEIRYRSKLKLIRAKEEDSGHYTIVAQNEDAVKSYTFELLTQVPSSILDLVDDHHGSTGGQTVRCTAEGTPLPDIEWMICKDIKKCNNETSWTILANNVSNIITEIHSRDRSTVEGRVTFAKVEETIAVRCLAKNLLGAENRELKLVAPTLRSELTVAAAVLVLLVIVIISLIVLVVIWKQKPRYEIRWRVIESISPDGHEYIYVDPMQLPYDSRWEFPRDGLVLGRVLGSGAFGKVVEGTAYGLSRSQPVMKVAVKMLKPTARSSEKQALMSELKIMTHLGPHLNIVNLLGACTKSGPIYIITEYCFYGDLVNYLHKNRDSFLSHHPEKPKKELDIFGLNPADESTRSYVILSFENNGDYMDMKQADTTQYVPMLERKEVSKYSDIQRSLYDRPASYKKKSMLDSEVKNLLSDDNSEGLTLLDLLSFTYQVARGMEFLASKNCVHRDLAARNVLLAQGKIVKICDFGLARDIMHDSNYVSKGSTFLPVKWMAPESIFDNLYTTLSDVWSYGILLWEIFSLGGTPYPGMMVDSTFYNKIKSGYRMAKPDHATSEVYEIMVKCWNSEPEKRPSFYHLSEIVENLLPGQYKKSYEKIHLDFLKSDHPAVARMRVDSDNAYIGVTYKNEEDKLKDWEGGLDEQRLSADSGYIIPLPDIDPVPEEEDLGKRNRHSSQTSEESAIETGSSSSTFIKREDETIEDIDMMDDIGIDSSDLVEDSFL
Cyclin-dependent kinase 1 (Homo sapiens), sequence (P06493 whole entry, looked up): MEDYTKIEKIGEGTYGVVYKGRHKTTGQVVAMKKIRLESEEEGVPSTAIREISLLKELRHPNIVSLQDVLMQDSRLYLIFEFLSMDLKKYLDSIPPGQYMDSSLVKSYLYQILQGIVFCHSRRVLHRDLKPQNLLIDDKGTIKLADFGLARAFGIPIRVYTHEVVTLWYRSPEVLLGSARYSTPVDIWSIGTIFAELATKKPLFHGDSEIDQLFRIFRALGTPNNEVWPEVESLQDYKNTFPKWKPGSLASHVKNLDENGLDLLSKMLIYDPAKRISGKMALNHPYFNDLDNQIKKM
Glycogen synthase kinase-3 alpha (Homo sapiens), sequence (P49840 2-483 limits assumed): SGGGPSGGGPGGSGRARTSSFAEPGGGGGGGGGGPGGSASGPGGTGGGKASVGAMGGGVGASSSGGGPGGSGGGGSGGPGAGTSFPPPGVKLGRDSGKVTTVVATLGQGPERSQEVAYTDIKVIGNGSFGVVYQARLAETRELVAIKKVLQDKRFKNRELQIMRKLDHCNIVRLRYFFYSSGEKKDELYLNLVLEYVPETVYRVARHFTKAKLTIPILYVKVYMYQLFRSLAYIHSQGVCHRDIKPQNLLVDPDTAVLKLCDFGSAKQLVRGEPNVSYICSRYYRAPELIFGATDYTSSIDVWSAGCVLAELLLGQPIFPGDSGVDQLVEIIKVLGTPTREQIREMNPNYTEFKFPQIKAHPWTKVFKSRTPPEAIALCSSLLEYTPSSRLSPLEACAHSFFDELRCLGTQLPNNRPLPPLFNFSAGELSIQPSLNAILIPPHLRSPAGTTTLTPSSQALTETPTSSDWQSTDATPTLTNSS

C[C@@H](NC(=O)Nc1ccc(Nc2ncc3c(N)n[nH]c3n2)cc1)c1ccccc1
IC50 [1]: > 10000 nM

Nc1n[nH]c2nc(Nc3cccc(NC(=O)Nc4ccc(F)c(Cl)c4)c3)ncc12
inhibition [2]: 100% | inhibition [3]: 26% | inhibition [4]: 46% | inhibition [5]: 0% | inhibition [6]: 0% | inhibition [7]: 99% | inhibition [8]: 92% | inhibition [9]: 42% | inhibition [10]: 35% | inhibition [11]: 34% | inhibition [12]: 90% | inhibition [13]: 82% | inhibition [14]: 96%

CC[C@H](CO)Nc1nc(Nc2cccc(-c3ccccn3)c2)c2ncn(C(C)C)c2n1
IC50 [1]: 14 nM

COc1cc(OC)c(C=C2C(O)=Nc3ccccc32)c(OC)c1 [IC261]
IC50 [1]: 1000 nM

Nc1n[nH]c2nc(Nc3ccc(NC(=O)Nc4ccc(F)c(Cl)c4)cc3)ncc12
IC50 [1]: > 10000 nM

NCCNS(=O)(=O)c1ccc(Cl)c2ccncc12
IC50 [1]: 10000 nM

CC(C)(C)c1cc(NC(=O)Nc2cccc(Nc3ncc4c(N)n[nH]c4n3)c2)n[nH]1
IC50 [1]: 142 nM

C[C@@H](NC(=O)Nc1cccc(Nc2ncc3c(N)[nH]nc3n2)c1)c1ccccc1
IC50 [1]: 2470 nM

Nc1[nH]nc2nc(Nc3cccc(NC(=O)Nc4ccc(F)c(Cl)c4)c3)ncc12
IC50 [1]: 78 nM
